Data: ChEMBL document CHEMBL4842395, “Design and Synthesis of Oleanolic Acid Trimers to Enhance Inhibition of Influenza Virus Entry” (ACS Med Chem Lett, 2021)
Active and inactive are the calls of the source. The rule behind the calls is not given here.

Legend:
[1] = Selectivity ratio of CC50 for MDCK cells to IC50 for Influenza A virus A/WSN/33(H1N1) infected in MDCK cells; format: toxicity, cell-based; conditions: dog, read-out: Ratio CC50/IC50
Method in brief: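 Selectivity index calculated as CC50 (uninfected MDCK cells, CellTiter-Glo) divided by IC50 (inhibition of A/WSN/33 H1N1-induced CPE in MDCK cells).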

[2] = Cytotoxicity against MDCK cells assessed as reduction in cell viability by CellTiter-Glo assay; format: cell-based, Canis lupus familiaris; conditions: dog
Method in brief: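 Viability of normal, uninfected MDCK cells measured by CellTiter-Glo. Medium containing 1% DMSO was the negative control. CC50 is the concentration that reduces viability by 50%.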

Influenza A virus [3] = experiment: Antiviral activity against Influenza A virus (A/WSN/1933(H1N1)) infected in MDCK cells assessed as s reduction in virus-induced cytopathic effect after 40 hrs incubation by CellTiter-Glo assay; format: functional, organism-based
Method in brief: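 CPE-based dose–response in MDCK cells infected with A/WSN/33 (H1N1), using the CellTiter-Glo viability read-out. Medium with 1% DMSO was the negative control and oseltamivir phosphate the positive control. IC50 is the concentration giving 50% inhibition of virus-induced CPE. Means of duplicate samples from three independent experiments.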

Influenza A virus [4] = experiment: Antiviral activity against Influenza A virus (A/WSN/1933(H1N1)) infected in MDCK cells assessed as inhibition of virus-induced cytopathic effect at 100 uM measured after 40 hrs incubation by inverted microscpic imaging analysis; format: functional
Method in brief: (§1)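 MDCK cells infected with influenza A/WSN/33 (H1N1), with compounds at 100 μM. Viral CPE judged by direct microscopic observation. DMSO served as the negative control and oseltamivir phosphate as the positive control. Triplicate experiments, with standard deviations.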

[5] = Selectivity index, ratio of CC50 for MDCK cells to IC50 for antiviral activity against Influenza A virus (A/Hong Kong/4801/2014 (H3N2)); format: toxicity; conditions: dog, read-out: Ratio CC50/IC50
Influenza B virus = experiment: Antiviral activity against Influenza B virus (B/Sichuan/531/2018(Victoria)) infected in cells assessed as reduction in infected cells; format: functional, organism-based
Influenza A virus [6] = experiment: Antiviral activity against Influenza A virus (A/WSN/1933(H1N1)) infected in MDCK cells assessed as reduction in virus-induced cytopathic effect at 100 uM measured after 40 hrs incubation by inverted microscpic imaging analysis; format: functional, organism-based; method in brief: as §1
Influenza A virus [7] = experiment: Antiviral activity against Influenza A virus (A/Hong Kong/4801/2014 (H3N2)) infected in cells assessed as reduction in infected cells; format: functional, organism-based
[8] = target: Hemagglutinin (Influenza A virus (A/Puerto Rico/8/1934(H1N1))) (UniProt P03452); experiment: Inhibition of hemagglutinin in compound-pretreated Influenza A virus (A/WSN/1933(H1N1)) infected in chicken RBC assessed as reduction in virus-induced agglutination measured after 25 mins; format: cell-based; conditions: Erythrocyte
Method in brief: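 Hemagglutination inhibition: virus pretreated with compound, then chicken erythrocytes added and incubated a further 25 min at room temperature. Anti-HA antibody served as the positive control.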

[9] = Selectivity index, ratio of CC50 for MDCK cells to IC50 for antiviral activity against Influenza A virus (B/Sichuan/531/2018(Victoria)); format: toxicity; conditions: dog, read-out: Ratio CC50/IC50

Hemagglutinin (Influenza A virus (A/Puerto Rico/8/1934(H1N1))), sequence (P03452 whole entry): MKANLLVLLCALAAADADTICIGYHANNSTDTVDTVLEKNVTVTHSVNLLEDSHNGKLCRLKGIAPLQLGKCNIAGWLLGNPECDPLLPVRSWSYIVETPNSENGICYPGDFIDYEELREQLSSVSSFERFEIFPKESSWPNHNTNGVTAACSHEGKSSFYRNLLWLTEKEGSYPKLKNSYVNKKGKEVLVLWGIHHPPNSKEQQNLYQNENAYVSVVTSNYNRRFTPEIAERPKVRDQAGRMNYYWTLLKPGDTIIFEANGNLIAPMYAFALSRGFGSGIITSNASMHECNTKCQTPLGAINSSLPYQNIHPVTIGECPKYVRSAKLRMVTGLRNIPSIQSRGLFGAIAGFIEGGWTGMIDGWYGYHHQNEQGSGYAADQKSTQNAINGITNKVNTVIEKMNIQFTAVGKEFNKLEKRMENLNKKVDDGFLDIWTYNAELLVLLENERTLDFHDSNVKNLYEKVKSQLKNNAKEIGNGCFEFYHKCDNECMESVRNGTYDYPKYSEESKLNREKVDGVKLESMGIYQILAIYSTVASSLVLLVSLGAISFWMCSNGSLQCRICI

Row | Structure (SMILES) | selectivity ratio [1] | CC50 [2] [µM] | IC50 (Influenza A virus [3]) [µM] | inhibition at 100 µM (Influenza A virus [4]) [%] | selectivity ratio [5] | IC50 (Influenza B virus) [µM] | Activity (Influenza A virus [6]) | IC50 (Influenza A virus [7]) [µM] | inhibition [8] | selectivity ratio [9]
1 | CC1(C)CC[C@]2(C(=O)NCc3cn(Cc4cc(Cn5cc(CNC(=O)[C@]67CCC(C)(C)C[C@H]6C6=CC[C@@H]8[C@@]9(C)CC[C@H](O)C(C)(C)[C@@H]9CC[C@@]8(C)[C@]6(C)CC7)nn5)cc(Cn5cc(CNC(=O)[C@]67CCC(C)(C)C[C@H]6C6=CC[C@@H]8[C@@]9(C)CC[C@H](O)C(C)(C)[C@@H]9CC[C@@]8(C)[C@]6(C)CC7)nn5)c4)nn3)CC[C@]3(C)C(=CC[C@@H]4[C@@]5(C)CC[C@H](O)C(C)(C)[C@@H]5CC[C@]43C)[C@@H]2C1 | > 14.6 | > 100 | 6.86 | > 80 |  |  |  |  |  | 
2 | CC1(C)CC[C@]2(C(=O)NCCCCc3cn(CC(CO)(Cn4cc(CCCCNC(=O)[C@]56CCC(C)(C)C[C@H]5C5=CC[C@@H]7[C@@]8(C)CC[C@H](O)C(C)(C)[C@@H]8CC[C@@]7(C)[C@]5(C)CC6)nn4)Cn4cc(CCCCNC(=O)[C@]56CCC(C)(C)C[C@H]5C5=CC[C@@H]7[C@@]8(C)CC[C@H](O)C(C)(C)[C@@H]8CC[C@@]7(C)[C@]5(C)CC6)nn4)nn3)CC[C@]3(C)C(=CC[C@@H]4[C@@]5(C)CC[C@H](O)C(C)(C)[C@@H]5CC[C@]43C)[C@@H]2C1 | > 3.99 | > 100 | 25.1 | > 80 |  |  |  |  |  | 
3 | CC1(C)CC[C@]2(C(=O)NCCCc3cn(CC(CO)(Cn4cc(CCCNC(=O)[C@]56CCC(C)(C)C[C@H]5C5=CC[C@@H]7[C@@]8(C)CC[C@H](O)C(C)(C)[C@@H]8CC[C@@]7(C)[C@]5(C)CC6)nn4)Cn4cc(CCCNC(=O)[C@]56CCC(C)(C)C[C@H]5C5=CC[C@@H]7[C@@]8(C)CC[C@H](O)C(C)(C)[C@@H]8CC[C@@]7(C)[C@]5(C)CC6)nn4)nn3)CC[C@]3(C)C(=CC[C@@H]4[C@@]5(C)CC[C@H](O)C(C)(C)[C@@H]5CC[C@]43C)[C@@H]2C1 | > 323 | > 100 | 0.31 | > 80 | > 58.5 | 37.6 | Active | 1.71 | Active | > 2.66
4 | CC1(C)CC[C@]2(C(=O)NCCCc3cn(Cc4cc(Cn5cc(CCCNC(=O)[C@]67CCC(C)(C)C[C@H]6C6=CC[C@@H]8[C@@]9(C)CC[C@H](O)C(C)(C)[C@@H]9CC[C@@]8(C)[C@]6(C)CC7)nn5)cc(Cn5cc(CCCNC(=O)[C@]67CCC(C)(C)C[C@H]6C6=CC[C@@H]8[C@@]9(C)CC[C@H](O)C(C)(C)[C@@H]9CC[C@@]8(C)[C@]6(C)CC7)nn5)c4)nn3)CC[C@]3(C)C(=CC[C@@H]4[C@@]5(C)CC[C@H](O)C(C)(C)[C@@H]5CC[C@]43C)[C@@H]2C1 | > 263 | > 100 | 0.38 | > 80 | > 37.5 | 28.4 |  | 2.67 |  | > 3.53
5 | CC1(C)CC[C@]2(C(=O)NCCc3cn(CC(CO)(Cn4cc(CCNC(=O)[C@]56CCC(C)(C)C[C@H]5C5=CC[C@@H]7[C@@]8(C)CC[C@H](O)C(C)(C)[C@@H]8CC[C@@]7(C)[C@]5(C)CC6)nn4)Cn4cc(CCNC(=O)[C@]56CCC(C)(C)C[C@H]5C5=CC[C@@H]7[C@@]8(C)CC[C@H](O)C(C)(C)[C@@H]8CC[C@@]7(C)[C@]5(C)CC6)nn4)nn3)CC[C@]3(C)C(=CC[C@@H]4[C@@]5(C)CC[C@H](O)C(C)(C)[C@@H]5CC[C@]43C)[C@@H]2C1 | > 34.8 | > 100 | 2.87 | > 80 |  |  |  |  |  | 
6 | CC1(C)CC[C@]2(C(=O)NCCc3cn(Cc4cc(Cn5cc(CCNC(=O)[C@]67CCC(C)(C)C[C@H]6C6=CC[C@@H]8[C@@]9(C)CC[C@H](O)C(C)(C)[C@@H]9CC[C@@]8(C)[C@]6(C)CC7)nn5)cc(Cn5cc(CCNC(=O)[C@]67CCC(C)(C)C[C@H]6C6=CC[C@@H]8[C@@]9(C)CC[C@H](O)C(C)(C)[C@@H]9CC[C@@]8(C)[C@]6(C)CC7)nn5)c4)nn3)CC[C@]3(C)C(=CC[C@@H]4[C@@]5(C)CC[C@H](O)C(C)(C)[C@@H]5CC[C@]43C)[C@@H]2C1 | > 3.17 | > 100 | 31.6 | > 80 |  |  |  |  |  | 
7 | CC1(C)CC[C@]2(C(=O)NCCOCCn3cc(OCc4cc(COc5cn(CCOCCNC(=O)[C@]67CCC(C)(C)C[C@H]6C6=CC[C@@H]8[C@@]9(C)CC[C@H](O)C(C)(C)[C@@H]9CC[C@@]8(C)[C@]6(C)CC7)nn5)cc(COc5cn(CCOCCNC(=O)[C@]67CCC(C)(C)C[C@H]6C6=CC[C@@H]8[C@@]9(C)CC[C@H](O)C(C)(C)[C@@H]9CC[C@@]8(C)[C@]6(C)CC7)nn5)c4)nn3)CC[C@]3(C)C(=CC[C@@H]4[C@@]5(C)CC[C@H](O)C(C)(C)[C@@H]5CC[C@]43C)[C@@H]2C1 | > 5.98 | > 100 | 16.7 | > 80 |  |  |  |  |  | 
8 | CC1(C)CC[C@]2(C(=O)NCc3cn(CC(CO)(Cn4cc(CNC(=O)[C@]56CCC(C)(C)C[C@H]5C5=CC[C@@H]7[C@@]8(C)CC[C@H](O)C(C)(C)[C@@H]8CC[C@@]7(C)[C@]5(C)CC6)nn4)Cn4cc(CNC(=O)[C@]56CCC(C)(C)C[C@H]5C5=CC[C@@H]7[C@@]8(C)CC[C@H](O)C(C)(C)[C@@H]8CC[C@@]7(C)[C@]5(C)CC6)nn4)nn3)CC[C@]3(C)C(=CC[C@@H]4[C@@]5(C)CC[C@H](O)C(C)(C)[C@@H]5CC[C@]43C)[C@@H]2C1 | > 21.3 | > 100 | 4.69 | > 80 |  |  |  |  |  | 
9 | CC1(C)CC[C@]2(C(=O)NCCOCCOCCOCCn3cc(OCc4cc(COc5cn(CCOCCOCCOCCNC(=O)[C@]67CCC(C)(C)C[C@H]6C6=CC[C@@H]8[C@@]9(C)CC[C@H](O)C(C)(C)[C@@H]9CC[C@@]8(C)[C@]6(C)CC7)nn5)cc(COc5cn(CCOCCOCCOCCNC(=O)[C@]67CCC(C)(C)C[C@H]6C6=CC[C@@H]8[C@@]9(C)CC[C@H](O)C(C)(C)[C@@H]9CC[C@@]8(C)[C@]6(C)CC7)nn5)c4)nn3)CC[C@]3(C)C(=CC[C@@H]4[C@@]5(C)CC[C@H](O)C(C)(C)[C@@H]5CC[C@]43C)[C@@H]2C1 | > 10.2 | > 100 | 9.84 | > 80 |  |  |  |  |  | 
10 | CCOC(=O)C1=C[C@@H](OC(CC)CC)[C@H](NC(C)=O)[C@@H](N)C1 [OSELTAMIVIR PHOSPHATE] | > 55 | > 100 | 1.82 | > 80 |  | > 100 |  | > 100 |  | 
11 | CC1(C)CC[C@]2(C(=O)O)CC[C@]3(C)C(=CC[C@@H]4[C@@]5(C)CC[C@H](O)C(C)(C)[C@@H]5CC[C@]43C)[C@@H]2C1 [OLEANOLIC_ACID] | > 1.38 | > 100 | 72.3 | > 80 |  |  |  |  |  | 
12 | CC1(C)CC[C@]2(C(=O)NCCCCCc3cn(Cc4cc(Cn5cc(CCCCCNC(=O)[C@]67CCC(C)(C)C[C@H]6C6=CC[C@@H]8[C@@]9(C)CC[C@H](O)C(C)(C)[C@@H]9CC[C@@]8(C)[C@]6(C)CC7)nn5)cc(Cn5cc(CCCCCNC(=O)[C@]67CCC(C)(C)C[C@H]6C6=CC[C@@H]8[C@@]9(C)CC[C@H](O)C(C)(C)[C@@H]9CC[C@@]8(C)[C@]6(C)CC7)nn5)c4)nn3)CC[C@]3(C)C(=CC[C@@H]4[C@@]5(C)CC[C@H](O)C(C)(C)[C@@H]5CC[C@]43C)[C@@H]2C1 |  | > 100 |  | > 80 |  |  |  |  |  | 
13 | CC1(C)CC[C@]2(C(=O)NCCCCCc3cn(CC(CO)(Cn4cc(CCCCCNC(=O)[C@]56CCC(C)(C)C[C@H]5C5=CC[C@@H]7[C@@]8(C)CC[C@H](O)C(C)(C)[C@@H]8CC[C@@]7(C)[C@]5(C)CC6)nn4)Cn4cc(CCCCCNC(=O)[C@]56CCC(C)(C)C[C@H]5C5=CC[C@@H]7[C@@]8(C)CC[C@H](O)C(C)(C)[C@@H]8CC[C@@]7(C)[C@]5(C)CC6)nn4)nn3)CC[C@]3(C)C(=CC[C@@H]4[C@@]5(C)CC[C@H](O)C(C)(C)[C@@H]5CC[C@]43C)[C@@H]2C1 | > 175 | > 100 | 0.57 | > 80 | > 83.3 | > 100 |  | 1.2 |  | 
